Results as given in PubChem BioAssay AID624085 (The Scripps Research Institute Molecular Screening Center, 2012).
Calls of active or inactive are those of the source.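 Rule for the calls: active = IMP-1 enzyme inhibition with IC50 of 10 µM or lower; inactive = IC50 above 10 µM.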

Molecular target: metallo-beta-lactamase IMP-1 (Pseudomonas aeruginosa)
Assay: potency against purified IMP-1 enzyme – biochemical, absorbance, IC50, selectivity assay, late-stage follow-up (AID 624085)
Settings: purified IMP-1, nitrocefin hydrolysis, epi-absorbance
Summary of the method: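 Test system: purified IMP-1 enzyme; medium: HEPES buffer, pH 7.1, with zinc and Brij detergent; also added: nitrocefin substrate; incubation: 15 min pre-incubation, 25 min reaction at 25 °C; technique: fluorescence quench readout, 480/530 nm, EDTA-stopped; repeats: triplicate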

Row | SMILES | IC50
1 | CN1CCN(NC(=O)CN2C(=O)/C(=C/c3c(Cl)ccc(Cl)c3Cl)SC2=S)CC1 | 3.02 µM
2 | CN1CCN(NC(=O)CN2C(=O)/C(=C/c3c(Cl)cccc3Cl)SC2=S)CC1 | inactive
